Measured values taken from ChEMBL document CHEMBL2331279, “Rational design and synthesis of 4-substituted 2-pyridin-2-ylamides with inhibitory effects on SH2 domain-containing inositol 5'-phosphatase 2 (SHIP2)” (Eur J Med Chem, 2013).
Activity calls are given as the source filed them. The calls are words filed in the database; no cut-off is given here.

Assays:
Mus musculus [1] = experiment: Decrease in PEPCK gene expression in db/db mouse liver at 300 mg/kg, po bid for 12 to 13 days by real time RT-PCR analysis; type: functional, organism-based; parameters: dose 300 mg/kg
Procedure, shortened: (§1)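 db/db mice dosed orally twice daily with 300 mg/kg or vehicle for 12-13 days, then fasted overnight and liver removed. Gluconeogenic gene mRNA measured by SYBR-green real-time PCR and expressed as fold change versus vehicle. Mean ± SE, n=7-8; ANOVA with Bonferroni test.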

Mus musculus [2] = experiment: Antidiabetic activity in db/db mouse assessed as fasting plasma glucose level at 300 mg/kg, po bid for 12 to 13 days measured on day 12 to 13 (reference value: 106 +/-6 mg/dl); type: functional
[3] = molecular target: T1, Phosphatidylinositol 3,4,5-trisphosphate 5-phosphatase 2 (Mus musculus) (UniProt Q6P549); experiment: Inhibition of SHIP2 in TNF alpha-treated mouse 3T3L1 cells assessed as potentiation of insulin-stimulated Akt phosphorylation at Thr308 at 10 uM treated for 15 mins after TNF alpha challenge for 16 hrs and prior to insulin stimulation measured after 2 hrs by Western blot analysis relative to untreated control; type: cell-based; conditions: 3T3-L1
T1 sequence (whole entry): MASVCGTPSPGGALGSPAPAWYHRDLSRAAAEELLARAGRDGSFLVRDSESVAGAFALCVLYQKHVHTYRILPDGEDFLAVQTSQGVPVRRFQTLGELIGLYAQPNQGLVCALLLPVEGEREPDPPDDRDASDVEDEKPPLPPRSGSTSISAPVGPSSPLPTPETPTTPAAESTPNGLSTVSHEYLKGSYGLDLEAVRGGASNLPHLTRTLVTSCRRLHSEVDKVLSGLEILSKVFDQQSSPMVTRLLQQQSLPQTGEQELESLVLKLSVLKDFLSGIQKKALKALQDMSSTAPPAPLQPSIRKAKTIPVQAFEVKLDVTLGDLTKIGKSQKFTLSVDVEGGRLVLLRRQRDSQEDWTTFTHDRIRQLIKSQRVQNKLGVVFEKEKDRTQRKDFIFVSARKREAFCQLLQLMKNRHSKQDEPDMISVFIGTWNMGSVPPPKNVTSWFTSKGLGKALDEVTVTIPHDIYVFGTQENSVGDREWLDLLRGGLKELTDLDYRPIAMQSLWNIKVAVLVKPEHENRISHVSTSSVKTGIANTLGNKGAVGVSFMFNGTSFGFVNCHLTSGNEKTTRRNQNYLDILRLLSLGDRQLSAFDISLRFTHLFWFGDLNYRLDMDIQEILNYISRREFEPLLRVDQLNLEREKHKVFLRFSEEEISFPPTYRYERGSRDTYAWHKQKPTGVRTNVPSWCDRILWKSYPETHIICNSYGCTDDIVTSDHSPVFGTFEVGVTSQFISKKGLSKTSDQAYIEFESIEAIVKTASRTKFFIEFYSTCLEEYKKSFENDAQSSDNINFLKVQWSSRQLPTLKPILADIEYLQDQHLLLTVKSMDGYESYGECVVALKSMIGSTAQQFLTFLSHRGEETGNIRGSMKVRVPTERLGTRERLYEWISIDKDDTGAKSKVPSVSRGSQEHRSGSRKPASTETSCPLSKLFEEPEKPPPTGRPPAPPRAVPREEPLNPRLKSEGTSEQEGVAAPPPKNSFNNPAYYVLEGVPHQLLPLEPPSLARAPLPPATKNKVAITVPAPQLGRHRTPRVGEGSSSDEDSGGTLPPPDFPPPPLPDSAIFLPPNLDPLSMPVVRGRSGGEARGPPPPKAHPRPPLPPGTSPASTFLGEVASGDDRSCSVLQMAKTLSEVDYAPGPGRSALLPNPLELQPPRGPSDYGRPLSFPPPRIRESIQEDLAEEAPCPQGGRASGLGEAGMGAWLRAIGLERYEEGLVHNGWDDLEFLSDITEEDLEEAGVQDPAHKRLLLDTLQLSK
Procedure, shortened: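 3T3-L1 fibroblasts differentiated into adipocytes, then serum-starved 16 h with TNFα 20 ng/mL. Treated with compound 10 µM or 0.1% DMSO for 15 min, then stimulated with 17 nM insulin at 37 °C for 2 h. Cells lysed on ice at pH 7.5 and Thr308 phospho-Akt measured by western blot. Results given as fold change versus TNFα+insulin control. Mean ± SE.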

Mus musculus [4] = experiment: Toxicity in db/db mouse assessed as liver weight at 300 mg/kg, po bid for 12 to 13 days measured on day 12 to 13 (reference value: 1.57 +/-0.04 gms); type: organism-based; parameters: dose 300 mg/kg, route oral; conditions: in vivo
Mus musculus [5] = experiment: Toxicity in db/db mouse assessed as body weight at 300 mg/kg, po bid for 12 to 13 days measured on day 10 (reference value: 39.2 +/-0.6 gms); type: organism-based; parameters: dose 300 mg/kg, route oral; conditions: in vivo
Mus musculus [6] = experiment: Toxicity in C57BL/6J mouse assessed as food intake at 300 mg/kg, po bid for 12 to 13 days measured on day 10 (reference value: 3.72 +/-0.23 gms/day); type: organism-based; parameters: dose 300 mg/kg, route oral; conditions: in vivo
Mus musculus [7] = experiment: Decrease in glucose-6-phosphatase gene expression in db/db mouse liver at 300 mg/kg, po bid for 12 to 13 days by real time RT-PCR analysis; type: functional, organism-based; parameters: dose 300 mg/kg; procedure, shortened: as §1
Mus musculus [8] = experiment: Antidiabetic activity in db/db mouse assessed as decrease in glucose area under curve at 300 mg/kg, po bid for 10 days by glucose tolerance test relative vehicle treated control; type: functional; conditions: 240 h
Procedure, shortened: (§2)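 Male mice, 8 weeks old, dosed orally twice daily with 300 mg/kg in 0.5% methylcellulose, or vehicle, for 13 days (C57BL/6J) or 10 days (db/db). After a 6 h fast, glucose 2 g/kg given ip. Tail-vein blood sampled at set times and plasma glucose measured by glucometer. AUC calculated. Mean ± SE, n=5-8; ANOVA with Bonferroni test versus vehicle.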

Mus musculus [9] = experiment: Toxicity in db/db mouse assessed as epididymal white adipose tissue weight at 300 mg/kg, po bid for 12 to 13 days measured on day 12 to 13 (reference value: 1.82 +/-0.1 gms); type: organism-based; parameters: dose 300 mg/kg, route oral; conditions: in vivo
Mus musculus [10] = experiment: Antidiabetic activity in db/db mouse assessed as decrease in HOMA-R index of insulin resistance at 300 mg/kg, po bid for 12 to 13 days; type: functional, organism-based; parameters: dose 300 mg/kg
Mus musculus [11] = experiment: Toxicity in C57BL/6J mouse assessed as body weight at 300 mg/kg, po bid for 12 to 13 days measured on day 10 (reference value: 23.2 +/-0.4 gms); type: organism-based; parameters: dose 300 mg/kg, route oral; conditions: in vivo
Mus musculus [12] = experiment: Toxicity in C57BL/6J mouse assessed as fasting plasma glucose level at 300 mg/kg, po bid for 12 to 13 days measured on day 15 (reference value: 78 +/-6 mg/dl); type: organism-based; parameters: dose 300 mg/kg, route oral; conditions: in vivo
Mus musculus [13] = experiment: Toxicity in C57BL/6J mouse assessed as effect on glucose tolerance at 300 mg/kg, po bid for 13 days by glucose tolerance test; type: organism-based; parameters: dose 300 mg/kg, route oral; conditions: in vivo, 312 h; procedure, shortened: as §2
Mus musculus [14] = experiment: Toxicity in db/db mouse assessed as food intake at 300 mg/kg, po bid for 12 to 13 days measured on day 10 (reference value: 6.06 +/-0.36 gms/day); type: organism-based; parameters: dose 300 mg/kg, route oral; conditions: in vivo
Mus musculus [15] = experiment: Toxicity in C57BL/6J mouse assessed as liver weight at 300 mg/kg, po bid for 12 to 13 days measured on day 15 (reference value: 0.74 +/-0.03 gms); type: organism-based; parameters: dose 300 mg/kg, route oral; conditions: in vivo
Mus musculus [16] = experiment: Antidiabetic activity in db/db mouse assessed as decrease in glucose intolerance at 300 mg/kg, po bid for 10 days by glucose tolerance test; type: functional, organism-based; parameters: dose 300 mg/kg; procedure, shortened: as §2

Row | Structure (SMILES) | inhibition (Mus musculus [1]) | Activity (Mus musculus [2]) [mg/dL] | fold change (FC) [3] | Activity (Mus musculus [4]) [g] | Activity (Mus musculus [5]) [g] | Activity (Mus musculus [6]) [g/day] | inhibition (Mus musculus [7]) | inhibition in vivo at 300 mg/kg (Mus musculus [8]) [%] | Activity (Mus musculus [9]) [g] | inhibition (Mus musculus [10]) | Activity (Mus musculus [11]) [g] | Activity (Mus musculus [12]) [mg/dL] | Activity (Mus musculus [13]) | Activity (Mus musculus [14]) [g/day] | Activity (Mus musculus [15]) [g] | inhibition (Mus musculus [16])
1 | O=C(Cc1c(F)cccc1F)Nc1cc(OCc2ccc(Cl)cc2)ccn1 | Active | 83 | 1.3 | 1.67 | 39.4 | 3.94 | Active | 16 | 1.86 | Active | 23.4 | 88 | Non-toxic | 5.34 | 0.86 | Active
2 | C[C@H](NC(=O)c1sccc1OCc1ccc(Cl)cc1)c1ccccc1 | Active | 77 | 1.2 | 1.8 | 40.1 | 4.1 | Active | 14 | 1.75 | Active | 23 | 87 | Non-toxic | 6.5 | 0.73 | Active
